Assay results reported in ChEMBL document CHEMBL3297648, “Diterpenoids from the Chinese liverwort Heteroscyphus tener and their antiproliferative effects” (J Nat Prod, 2014).
The source made the active and inactive calls. The rule behind the calls is not given here.

Columns and labels:
[1] = Antiproliferative activity against HBE cells assessed as inhibition of cell viability after 24 hrs by MTT assay; format: cell-based; conditions: Homo sapiens
Summary of the method: (§1)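 Cells grown to 50–70% confluence (RWPE1 in K-SFM with pituitary extract and EGF; the other lines in RPMI 1640 with 10% FBS), 5% CO2, 37 °C. Treated for 24 h with DMSO vehicle, compounds, or cisplatin as positive control. MTT (5 mg/mL) added for 4 h, formazan dissolved in DMSO, absorbance read at 570 nm. Viability taken relative to untreated cells after blank subtraction, IC50 fitted from % viability, at least three experiments.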

[2] = Decrease in BRCA1 protein expression in human DU145 cells at 20 uM after 2 to 48 hrs by western blot analysis; format: functional, cell-based; conditions: DU-145
Summary of the method: (§2)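 Cells treated at 20 μM for various times, lysed in RIPA buffer with protease/phosphatase inhibitors, protein quantified by BCA. Equal protein run on 12% SDS-PAGE, transferred to nitrocellulose, blocked 1 h in 5% milk/TBST, primary antibodies overnight at 4 °C, secondary 1:2000 for 45 min, ECL detection on film. GAPDH used as loading control.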

PC-3 [3] = test: Induction of apoptosis in human PC3 cells assessed as late apoptotic cells at 20 uM after 24 hrs by Annexin V-FITC/propidium iodide staining based flow cytometry (reference value: 7.92%); format: functional
Summary of the method: (§3)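 Cells seeded in 6-well plates for 24 h, then given 20 μM for the stated times. Cells were trypsinized, PBS-washed, stained with annexin V-FITC/PI, and analysed immediately by flow cytometry. Means ± SD of three independent experiments; Student's t test against untreated control.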

DU-145 [4] = test: Cell cycle arrest in human DU145 cells assessed as accumulation at S phase at 20 uM after 24 hrs by propidium iodide staining based flow cytometry (reference value: 25.94%); format: functional
NCI-H446 = test: Antiproliferative activity against human NCI-H446 cells assessed as inhibition of cell viability after 24 hrs by MTT assay; format: functional, cell-based; conditions: NCI-H446, 24 h; summary of the method: as §1
DU-145 [5] = test: Induction of apoptosis in human DU145 cells assessed as early apoptotic cells at 20 uM after 12 hrs by Annexin V-FITC/propidium iodide staining based flow cytometry (reference value: 1.60%); format: functional; summary of the method: as §3
PC-3 [6] = test: Induction of apoptosis in human PC3 cells assessed as late apoptotic cells at 20 uM after 8 hrs by Annexin V-FITC/propidium iodide staining based flow cytometry (reference value: 7.92%); format: functional; summary of the method: as §3
PC-3 [7] = test: Antiproliferative activity against human PC3 cells assessed as inhibition of cell viability at 20 uM pretreated for 1 hr with 5 mM antioxidant NAC measured after 24 hrs by MTT assay; format: functional, cell-based
NCI-H292 = test: Antiproliferative activity against human NCI-H292 cells assessed as inhibition of cell viability after 24 hrs by MTT assay; format: functional, cell-based; conditions: NCI-H292, 24 h; summary of the method: as §1
PC-3 [8] = test: Induction of apoptosis in human PC3 cells assessed as early apoptotic cells at 20 uM after 12 hrs by Annexin V-FITC/propidium iodide staining based flow cytometry (reference value: 0.79%); format: functional; summary of the method: as §3
DU-145 [9] = test: Induction of apoptosis in human DU145 cells assessed as increase in caspase-3 activity using Ac-DEVD-AMC as substrate at 20 uM by fluorometric method; format: functional, cell-based; conditions: TDE = time-dependent effect
Summary of the method: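 Cells treated with 20 μM for the stated times. Pellets lysed on ice 15 min, spun at 14 000g for 15 min at 4 °C. Supernatant assayed in buffer containing CHAPS, 10% glycerol, 2 mM EDTA, 5 mM DTT for 2 h at 37 °C. Fluorescence read at ex 380/em 440 nm.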

DU-145 [10] = test: Induction of DNA damage in human DU145 cells assessed as gamma-H2AX phosphorylation at ser139 at 20 uM by western blot analysis; format: functional, cell-based; conditions: TDE = time-dependent effect; summary of the method: as §2
[11] = Cell cycle arrest in human PC3 cells assessed as accumulation at G0/G1 phase at 20 uM after 24 hrs by propidium iodide staining based flow cytometry (reference value: 66.57%); format: functional; conditions: PC-3
[12] = Cell cycle arrest in human PC3 cells assessed as accumulation at S phase at 20 uM after 24 hrs by propidium iodide staining based flow cytometry (reference value: 22.07%); format: functional; conditions: PC-3
DU-145 [13] = test: Cell cycle arrest in human DU145 cells assessed as accumulation at S phase at 10 uM after 24 hrs by propidium iodide staining based flow cytometry (reference value: 25.94%); format: functional
DU-145 [14] = test: Induction of apoptosis in human DU145 cells assessed as late apoptotic cells at 20 uM after 8 hrs by Annexin V-FITC/propidium iodide staining based flow cytometry (reference value: 1.53%); format: functional; summary of the method: as §3
[15] = target: Breast cancer type 1 susceptibility protein (Homo sapiens) (UniProt P38398); test: Inactivation of BRCA1 in human PC3 cells assessed as decline in BRCA1 phosphorylation at Ser1524 at 20 uM after 8 hrs by western blot analysis; format: cell-based; conditions: PC-3; summary of the method: as §2
PC-3 [16] = test: Induction of apoptosis in human PC3 cells assessed as late apoptotic cells at 20 uM after 4 hrs by Annexin V-FITC/propidium iodide staining based flow cytometry (reference value: 7.92%); format: functional; summary of the method: as §3
PC-3 [17] = test: Induction of apoptosis in human PC3 cells assessed as necrotic cells at 20 uM after 12 hrs by Annexin V-FITC/propidium iodide staining based flow cytometry (reference value: 0.98%); format: functional; summary of the method: as §3
DU-145 [18] = test: Increase in p21CIP1 protein expression in human DU145 cells after 2 to 48 hrs by western blot analysis; format: functional, cell-based
Summary of the method: (§4)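 Western blot of cyclin D1, cyclin E, Cdk4 and p21 in PC3 and DU145 lysates. Lysis in RIPA buffer plus protease inhibitors, BCA quantification, 12% SDS-PAGE, nitrocellulose transfer, milk block, primaries overnight at 4 °C, secondary 1:2000 for 45 min, ECL read-out. GAPDH served as loading control.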

PC-3 [19] = test: Induction of DNA damage in human PC3 cells assessed as gamma-H2AX phosphorylation at ser139 at 20 uM by western blot analysis; format: functional, cell-based; conditions: TDE = time-dependent effect; summary of the method: as §2
PC-3 [20] = test: Induction of apoptosis in human PC3 cells assessed as early apoptotic cells at 20 uM after 4 hrs by Annexin V-FITC/propidium iodide staining based flow cytometry (reference value: 0.79%); format: functional; summary of the method: as §3
PC-3 [21] = test: Induction of apoptosis in human PC3 cells assessed as cleaved caspase-3 level at 20 uM after 12 hrs by western blot analysis; format: functional, cell-based
Summary of the method: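 Cells exposed to 20 μM for the stated times. Lysis in RIPA plus protease inhibitors, BCA protein assay, equal protein on 12% SDS-PAGE, transfer to nitrocellulose. Blocking in 5% milk/TBST 1 h; primary antibodies overnight at 4 °C; secondary 1:2000 for 45 min; ECL detection. GAPDH served as loading control.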

[22] = Decrease in cyclin D1 protein expression in human DU145 cells by western blot analysis; format: functional, cell-based; conditions: DU-145, TDE = time-dependent effect; summary of the method: as §4
DU-145 [23] = test: Cell cycle arrest in human DU145 cells assessed as accumulation at G2/M phase at 20 uM after 24 hrs by propidium iodide staining based flow cytometry (reference value: 10.44%); format: functional
NCI-H1299 = test: Antiproliferative activity against human NCI-H1299 cells assessed as inhibition of cell viability after 24 hrs by MTT assay; format: functional, cell-based; conditions: NCI-H1299, 24 h; summary of the method: as §1

Breast cancer type 1 susceptibility protein (Homo sapiens), sequence (P38398 whole entry, looked up): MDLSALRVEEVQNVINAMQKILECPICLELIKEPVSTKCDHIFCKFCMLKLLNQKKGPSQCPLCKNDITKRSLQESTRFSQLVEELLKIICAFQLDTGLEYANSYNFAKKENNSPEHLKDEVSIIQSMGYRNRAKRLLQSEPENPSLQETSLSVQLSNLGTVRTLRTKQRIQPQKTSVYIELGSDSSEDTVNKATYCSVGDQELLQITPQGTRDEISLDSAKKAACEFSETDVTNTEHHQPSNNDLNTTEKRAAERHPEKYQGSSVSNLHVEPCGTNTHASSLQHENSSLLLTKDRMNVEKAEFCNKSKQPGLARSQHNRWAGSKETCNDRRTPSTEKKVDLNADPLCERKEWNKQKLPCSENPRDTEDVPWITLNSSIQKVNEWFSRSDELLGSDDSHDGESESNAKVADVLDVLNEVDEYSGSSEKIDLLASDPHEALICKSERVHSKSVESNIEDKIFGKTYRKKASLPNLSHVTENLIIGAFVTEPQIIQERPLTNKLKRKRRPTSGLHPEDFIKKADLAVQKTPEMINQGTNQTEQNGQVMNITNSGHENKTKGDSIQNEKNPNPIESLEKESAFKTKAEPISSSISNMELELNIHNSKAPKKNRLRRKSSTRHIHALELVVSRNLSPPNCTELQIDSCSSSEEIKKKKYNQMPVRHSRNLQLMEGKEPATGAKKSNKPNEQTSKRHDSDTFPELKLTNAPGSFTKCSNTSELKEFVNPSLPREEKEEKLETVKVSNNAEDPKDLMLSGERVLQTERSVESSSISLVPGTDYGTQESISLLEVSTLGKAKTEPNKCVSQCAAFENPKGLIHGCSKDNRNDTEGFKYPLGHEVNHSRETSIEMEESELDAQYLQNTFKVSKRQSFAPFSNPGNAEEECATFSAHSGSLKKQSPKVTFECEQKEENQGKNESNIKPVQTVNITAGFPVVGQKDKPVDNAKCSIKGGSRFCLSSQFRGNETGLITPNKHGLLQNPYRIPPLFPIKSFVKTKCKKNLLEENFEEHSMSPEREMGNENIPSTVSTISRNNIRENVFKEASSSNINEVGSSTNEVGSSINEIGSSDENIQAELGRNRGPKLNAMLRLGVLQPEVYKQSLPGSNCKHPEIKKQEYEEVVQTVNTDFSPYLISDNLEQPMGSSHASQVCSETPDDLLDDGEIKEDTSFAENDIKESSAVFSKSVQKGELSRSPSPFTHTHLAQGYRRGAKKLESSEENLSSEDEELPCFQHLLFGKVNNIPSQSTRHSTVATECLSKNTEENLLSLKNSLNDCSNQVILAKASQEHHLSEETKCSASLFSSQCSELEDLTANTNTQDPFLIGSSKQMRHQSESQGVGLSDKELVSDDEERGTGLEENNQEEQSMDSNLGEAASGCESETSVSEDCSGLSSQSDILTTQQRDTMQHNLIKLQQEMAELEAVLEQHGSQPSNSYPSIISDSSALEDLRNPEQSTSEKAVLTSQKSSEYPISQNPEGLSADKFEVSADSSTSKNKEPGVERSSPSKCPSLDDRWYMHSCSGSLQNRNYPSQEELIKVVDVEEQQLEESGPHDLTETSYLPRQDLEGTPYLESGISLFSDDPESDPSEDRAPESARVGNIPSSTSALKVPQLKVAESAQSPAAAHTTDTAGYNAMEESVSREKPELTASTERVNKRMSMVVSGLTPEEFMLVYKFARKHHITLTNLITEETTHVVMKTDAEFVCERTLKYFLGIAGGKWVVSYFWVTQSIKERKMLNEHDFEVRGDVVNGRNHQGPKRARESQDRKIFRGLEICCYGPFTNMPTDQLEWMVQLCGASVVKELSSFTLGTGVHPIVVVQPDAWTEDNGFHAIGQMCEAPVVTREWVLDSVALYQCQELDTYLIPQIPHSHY

For `C=C[C@@](C)(O)CC[C@@H]1C(C)=CC[C@@H]2C(C)(C)CCC[C@@]12C`, the IC50 [1] was 53.9 µM, the inhibition [2] was “inactive” and the Activity (PC-3 [3]) was 66.46%. The Activity (DU-145 [4]) was 8.73%, the IC50 (NCI-H446) was 39.5 µM and the Activity (DU-145 [5]) was 6.55%. For the same compound, the Activity (PC-3 [6]) was 15.29%, the inhibition (PC-3 [7]) was “inactive” and the IC50 (NCI-H292) was 17.1 µM. For the same compound, the Activity (PC-3 [8]) was 3.51%, the Activity (DU-145 [9]) was “tde” and the Activity (DU-145 [10]) was “tde”. The Activity [11] was 82.5%, the Activity [12] was 4.24% and the Activity (DU-145 [13]) was 21.68%. For the same compound, the Activity (DU-145 [14]) was 8.94%, the inhibition [15] was “Active” and the Activity (PC-3 [16]) was 12.94%. The Activity (PC-3 [17]) was 4.68%, the Activity (DU-145 [18]) was “Active” and the Activity (PC-3 [19]) was “tde”. The Activity (PC-3 [20]) was 2.48%, the Activity (PC-3 [21]) was “Active” and the inhibition [22] was “tde”. The Activity (DU-145 [23]) was 12.9% and the IC50 (NCI-H1299) was 35.1 µM.
